# Laboratory results taken from ChEMBL document CHEMBL3046087, “Aminomethylphosphonic acid accumulation in plant species treated with glyphosate” (J Agric Food Chem, 2008).
# Key:
# Senna occidentalis [1] = assay: Drug level in Senna occidentalis (coffee senna) assessed as AMPA level at growth inhibition I50 level rate measured 7 days post treatment; type: organism-based; conditions: in vivo, 168 h
# In short: (§1)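 Greenhouse plants (28/22 °C, 13 h photoperiod) were sprayed with glyphosate at each species' I50 rate, with Tween 20-treated controls. Shoots were cut at 7 DAT and rinsed to remove surface herbicide. Pooled ground tissue (1 g) was water-extracted twice with sonication, acidified, and washed with methylene chloride. Extracts were derivatized with heptafluorobutanol/TFAA (90 °C, 1 h) and measured by GC-MS against derivatized standards, in duplicate.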
# Vigna unguiculata [2] = assay: Drug level in Vigna unguiculata (cowpea) assessed as AMPA level at growth inhibition I50 level rate measured 7 days post treatment; type: organism-based; conditions: in vivo, 168 h; in short: as §1
# Glycine max [3] = assay: Drug level in non glyphosate-resistant Glycine max (soybean) assessed as AMPA level at growth inhibition I50 level rate measured 7 days post treatment; type: organism-based; conditions: in vivo, 168 h; in short: as §1
# Glycine max [4] = assay: Drug level in glyphosate-resistant Glycine max (soybean) assessed as AMPA level at growth inhibition I50 level rate measured 7 days post treatment; type: organism-based; conditions: in vivo, 168 h; in short: as §1
# [5] = Drug level in non glyphosate-resistant Zea mays (maize) at growth inhibition I50 level rate measured 7 days post treatment; type: organism-based; conditions: in vivo, read-out: Drug uptake; in short: as §1
# [6] = Drug level in Lolium multiflorum (Italian ryegrass) at growth inhibition I50 level rate measured 7 days post treatment; type: organism-based; conditions: in vivo, read-out: Drug uptake; in short: as §1
# [7] = Drug level in glyphosate-resistant Zea mays (maize) at growth inhibition I50 level rate measured 7 days post treatment; type: organism-based; conditions: in vivo, read-out: Drug uptake; in short: as §1
# [8] = Drug level in Abutilon theophrasti (velvetleaf) at growth inhibition I50 level rate measured 7 days post treatment; type: organism-based; conditions: in vivo, read-out: Drug uptake; in short: as §1
# [9] = Drug level in Conyza canadensis (horseweed) at growth inhibition I50 level rate measured 7 days post treatment; type: organism-based; conditions: erigeron canadensis, in vivo; read-out: Drug uptake; in short: as §1
# [10] = Drug level in Pueraria montana var. lobata ( kudzu) at growth inhibition I50 level rate measured 7 days post treatment; type: organism-based; conditions: in vivo, read-out: Drug uptake; in short: as §1
# [11] = Drug level in Desmanthus illinoensis (Illinois bundleflower) at growth inhibition I50 level rate measured 7 days post treatment; type: organism-based; conditions: in vivo, read-out: Drug uptake; in short: as §1
# [12] = Drug level in Sesbania herbacea at growth inhibition I50 level rate measured 7 days post treatment; type: organism-based; conditions: in vivo, read-out: Drug uptake; in short: as §1
# [13] = Drug level in Senna occidentalis (coffee senna) at growth inhibition I50 level rate measured 7 days post treatment; type: organism-based; conditions: in vivo, read-out: Drug uptake; in short: as §1
# [14] = Drug level in Senna obtusifolia (sicklepod) at growth inhibition I50 level rate measured 7 days post treatment; type: organism-based; conditions: in vivo, read-out: Drug uptake; in short: as §1
# [15] = Drug level in Vigna unguiculata (cowpea) at growth inhibition I50 level rate measured 7 days post treatment; type: organism-based; conditions: in vivo, read-out: Drug uptake; in short: as §1
# [16] = Drug level in non glyphosate-resistant Glycine max (soybean) at growth inhibition I50 level rate measured 7 days post treatment; type: organism-based; conditions: in vivo, read-out: Drug uptake; in short: as §1
# [17] = Drug level in glyphosate-resistant Glycine max (soybean) at growth inhibition I50 level rate measured 7 days post treatment; type: organism-based; conditions: in vivo, read-out: Drug uptake; in short: as §1
# Lolium multiflorum = assay: Growth inhibition of Lolium multiflorum (Italian ryegrass) measured 7 days post treatment; type: functional
# Zea mays [18] = assay: Growth inhibition of glyphosate-resistant Zea mays (maize) measured 7 days post treatment; type: functional
# Erigeron canadensis = assay: Growth inhibition of Conyza canadensis (horseweed) measured 7 days post treatment; type: functional
# Glycine max [19] = assay: Growth inhibition of non glyphosate-resistant Glycine max (soybean) measured 7 days post treatment; type: functional
# Glycine max [20] = assay: Growth inhibition of glyphosate-resistant Glycine max (soybean) measured 7 days post treatment; type: functional
# [21] = system: Pueraria montana var. lobata; assay: Growth inhibition of Pueraria montana var. lobata ( kudzu) measured 7 days post treatment; type: functional
# Desmanthus illinoensis = assay: Growth inhibition of Desmanthus illinoensis (Illinois bundleflower) measured 7 days post treatment; type: functional
# Sesbania herbacea = assay: Growth inhibition of Sesbania herbacea measured 14 days post treatment
# Vigna unguiculata [22] = assay: Growth inhibition of Vigna unguiculata (cowpea) measured 14 days post treatment
# Senna obtusifolia = assay: Growth inhibition of Senna obtusifolia (sicklepod) measured 14 days post treatment
# Senna occidentalis [23] = assay: Growth inhibition of Senna occidentalis (coffee senna) measured 14 days post treatment
# Abutilon theophrasti = assay: Growth inhibition of Abutilon theophrasti (velvetleaf) measured 14 days post treatment
# Zea mays [24] = assay: Growth inhibition of non glyphosate-resistant Zea mays (maize) measured 14 days post treatment
smiles,measurement,setting,value
O=C(O)CNCP(=O)(O)O [GLYPHOSATE],Drug uptake,Senna occidentalis [1],287 ng/g
same,Drug uptake,Vigna unguiculata [2],4765 ng/g
same,Drug uptake,Glycine max [3],668 ng/g
same,Drug uptake,Glycine max [4],119 ng/g
same,concentration at 168 h,[5],851 ng/g
same,concentration at 168 h,[6],7430 ng/g
same,concentration at 168 h,[7],308 ng/g
same,concentration at 168 h,[8],678 ng/g
same,concentration at 168 h,[9],26300 ng/g
same,concentration at 168 h,[10],5560 ng/g
same,concentration at 168 h,[11],3270 ng/g
same,concentration at 168 h,[12],38600 ng/g
same,concentration at 168 h,[13],5910 ng/g
same,concentration at 168 h,[14],6410 ng/g
same,concentration at 168 h,[15],26800 ng/g
same,concentration at 168 h,[16],25000 ng/g
same,concentration at 168 h,[17],5830 ng/g
same,I50,Lolium multiflorum,220 gAi/ha
same,I50,Zea mays [18],93 gAi/ha
same,I50,Erigeron canadensis,170 gAi/ha
same,I50,Glycine max [19],250 gAi/ha
same,I50,Glycine max [20],250 gAi/ha
same,I50,[21],77 gAi/ha
same,I50,Desmanthus illinoensis,272 gAi/ha
same,I50,Sesbania herbacea,456 gAi/ha
same,I50,Vigna unguiculata [22],201 gAi/ha
same,I50,Senna obtusifolia,252 gAi/ha
same,I50,Senna occidentalis [23],75 gAi/ha
same,I50,Abutilon theophrasti,122 gAi/ha
same,I50,Zea mays [24],93 gAi/ha
